Results taken from ChEMBL document CHEMBL1153001 (Eur J Med Chem, 2009).

Tested on: Human betaherpesvirus 5
Assay: Antiviral activity against human cytomegalovirus Davis infected in human HEL cells assessed as inhibition of virus-induced cytopathicity after 7 days post infection
Assay type: functional, organism-based
Settings: Human betaherpesvirus 5, Davis, 168 h
In short: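 Confluent HEL cell cultures in microtiter plates inoculated with 100 PFU CMV. After 2 h adsorption, residual virus removed and cells incubated with varying compound concentrations. Read once cytopathicity was complete in virus controls, usually 7 days post-infection. EC50 = concentration giving 50% reduction in plaque formation/cytopathicity.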

| EC50 [µM] | SMILES |
| --- | --- |
| 50.2 | O=c1c2ncn(CC3(CO)CC3CO)c2nc2[nH]c(-c3cccs3)cn12 (centres undefined) |
| > 100 | O=c1c2ncn(COCCO)c2nc2[nH]c(-c3ccco3)cn12 |
| > 100 | O=c1c2ncn(CC3(CO)CC3CO)c2nc2[nH]c(-c3ccco3)cn12 (cis isomer) |
| 100 | O=c1c2ncn(COCCO)c2nc2[nH]c(-c3ccc(Br)s3)cn12 |
| 100 | O=c1c2ncn(COCCO)c2nc2[nH]c(-c3cccs3)cn12 |

Further lines, the molecule ahead of its results:

| SMILES | EC50 [µM] |
| --- | --- |
| Nc1nc(O)c2ncn(CC3(CO)CC3CO)c2n1 (centres undefined) | 44.7 |
| O=c1c2ncn(CC3(CO)CC3CO)c2nc2[nH]c(-c3ccc(Br)s3)cn12 (centres undefined) | 76.5 |
| Nc1nc2c(ncn2COCCO)c(=O)[nH]1 [ACYCLOVIR] | 45 |

Tested on: not listed separately
Assay: Cytotoxicity against human HEL cells assessed as microscopically detectable morphological alterations after 3 days
Assay type: cell-based
Settings: not given
In short: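 HEL cell cultures exposed to varying compound concentrations. Cells examined microscopically for changes in morphology. MCC = lowest concentration producing a detectable alteration of cell morphology.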

| SMILES | MCC at 72 h [µM] |
| --- | --- |
| O=c1c2ncn(CC3(CO)CC3CO)c2nc2[nH]c(-c3cccs3)cn12 (centres undefined) | > 100 |
| Nc1nc2c(ncn2COC(CO)CO)c(=O)[nH]1 [GANCICLOVIR] | > 1580 |
| O=c1[nH]c(=O)n([C@H]2C[C@H](O)[C@@H](CO)O2)cc1/C=C/Br [BRIVUDINE] | > 1200 |
| O=c1c2ncn(COCCO)c2nc2[nH]c(-c3ccco3)cn12 | > 100 |
| Nc1nc(O)c2ncn(CC3(CO)CC3CO)c2n1 (centres undefined) | > 100 |
| O=c1c2ncn(CC3(CO)CC3CO)c2nc2[nH]c(-c3ccco3)cn12 (cis isomer) | > 100 |
| Nc1ccn(C[C@@H](CO)OCP(=O)(O)O)c(=O)n1 [CIDOFOVIR] | ≥ 254 |
| O=c1c2ncn(CC3(CO)CC3CO)c2nc2[nH]c(-c3ccc(Br)s3)cn12 (centres undefined) | > 100 |
| O=c1c2ncn(COCCO)c2nc2[nH]c(-c3ccc(Br)s3)cn12 | > 100 |
| O=c1c2ncn(COCCO)c2nc2[nH]c(-c3cccs3)cn12 | > 100 |

Tested on: not listed separately
Assay: Cytotoxicity against human HEL cells assessed as reduction in cell growth after 3 days
Assay type: cell-based
Settings: not given
In short: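 HEL cell suspensions seeded into wells holding varying compound concentrations. Grown 3 days at 37 °C in humidified CO2 incubator. Viable cells counted with a Coulter Counter. CC50 = concentration lowering viable cell number by 50%.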

| SMILES | CC50 at 72 h [µM] |
| --- | --- |
| O=c1c2ncn(CC3(CO)CC3CO)c2nc2[nH]c(-c3cccs3)cn12 (centres undefined) | > 100 |
| Nc1nc2c(ncn2COC(CO)CO)c(=O)[nH]1 [GANCICLOVIR] | 221 |
| O=c1[nH]c(=O)n([C@H]2C[C@H](O)[C@@H](CO)O2)cc1/C=C/Br [BRIVUDINE] | 432 |
| O=c1c2ncn(COCCO)c2nc2[nH]c(-c3ccco3)cn12 | > 100 |
| Nc1nc(O)c2ncn(CC3(CO)CC3CO)c2n1 (centres undefined) | > 100 |
| O=c1c2ncn(CC3(CO)CC3CO)c2nc2[nH]c(-c3ccco3)cn12 (cis isomer) | > 100 |
| Nc1ccn(C[C@@H](CO)OCP(=O)(O)O)c(=O)n1 [CIDOFOVIR] | 54 |
| O=c1c2ncn(CC3(CO)CC3CO)c2nc2[nH]c(-c3ccc(Br)s3)cn12 (centres undefined) | > 100 |
| O=c1c2ncn(COCCO)c2nc2[nH]c(-c3ccc(Br)s3)cn12 | > 100 |
| Nc1nc2c(ncn2COCCO)c(=O)[nH]1 [ACYCLOVIR] | 782 |
| O=c1c2ncn(COCCO)c2nc2[nH]c(-c3cccs3)cn12 | > 100 |

Tested on: Human alphaherpesvirus 3
Assay: Ratio of compound EC50 to Acyclovir EC50 for Varicella zoster virus OKA infected in human HEL cells assessed as inhibition of virus induced cytopathicity after 5 days
Assay type: functional
Settings: not given

| SMILES | Ratio EC50 |
| --- | --- |
| Nc1nc(O)c2ncn(CC3(CO)CC3CO)c2n1 (centres undefined) | 14 |

Tested on: Human alphaherpesvirus 3
Assay: Ratio of compound EC50 to RA-5021 EC50 for Varicella zoster virus YS infected in human HEL cells assessed as inhibition of virus induced cytopathicity after 5 days
Assay type: functional
Settings: not given

| SMILES | Ratio EC50 |
| --- | --- |
| O=c1c2ncn(CC3(CO)CC3CO)c2nc2[nH]c(-c3cccs3)cn12 (centres undefined) | 1.3 |
| O=c1c2ncn(CC3(CO)CC3CO)c2nc2[nH]c(-c3ccccc3)cn12 (centres undefined) | 2 |
| O=c1c2ncn(CC3(CO)CC3CO)c2nc2[nH]c(-c3ccco3)cn12 (cis isomer) | 2.1 |
| O=c1c2ncn(CC3(CO)CC3CO)c2nc2[nH]c(-c3ccc(Br)s3)cn12 (centres undefined) | 2.9 |

Tested on: Human alphaherpesvirus 3
Assay: Ratio of compound EC50 to RA-5021 EC50 for Varicella zoster virus OKA infected in human HEL cells assessed as inhibition of virus induced cytopathicity after 5 days
Assay type: functional
Settings: not given

| SMILES | Ratio EC50 |
| --- | --- |
| O=c1c2ncn(CC3(CO)CC3CO)c2nc2[nH]c(-c3cccs3)cn12 (centres undefined) | 2.5 |
| O=c1c2ncn(CC3(CO)CC3CO)c2nc2[nH]c(-c3ccccc3)cn12 (centres undefined) | 3 |
| O=c1c2ncn(CC3(CO)CC3CO)c2nc2[nH]c(-c3ccco3)cn12 (cis isomer) | 3.2 |
| O=c1c2ncn(CC3(CO)CC3CO)c2nc2[nH]c(-c3ccc(Br)s3)cn12 (centres undefined) | 7 |

Tested on: Human alphaherpesvirus 3
Assay: Ratio of compound EC50 to Acyclovir EC50 for Varicella zoster virus YS infected in human HEL cells assessed as inhibition of virus induced cytopathicity after 5 days
Assay type: functional
Settings: not given

| SMILES | Ratio EC50 |
| --- | --- |
| Nc1nc(O)c2ncn(CC3(CO)CC3CO)c2n1 (centres undefined) | 7 |

Tested on: Human betaherpesvirus 5
Assay: Antiviral activity against human cytomegalovirus AD169 infected in human HEL cells assessed as inhibition of virus-induced cytopathicity after 7 days post infection
Assay type: functional, organism-based
Settings: Human betaherpesvirus 5, AD169, HEL, 168 h
In short: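 Confluent HEL cell cultures in microtiter plates inoculated with 100 PFU CMV. After 2 h adsorption, residual virus removed and cells incubated with varying compound concentrations. Read once cytopathicity was complete in virus controls, usually 7 days post-infection.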

| EC50 [µM] | SMILES |
| --- | --- |
| > 100 | O=c1c2ncn(CC3(CO)CC3CO)c2nc2[nH]c(-c3cccs3)cn12 (centres undefined) |
| > 100 | O=c1c2ncn(COCCO)c2nc2[nH]c(-c3ccco3)cn12 |
| > 100 | O=c1c2ncn(CC3(CO)CC3CO)c2nc2[nH]c(-c3ccco3)cn12 (cis isomer) |
| > 100 | O=c1c2ncn(COCCO)c2nc2[nH]c(-c3ccc(Br)s3)cn12 |
| > 100 | O=c1c2ncn(COCCO)c2nc2[nH]c(-c3cccs3)cn12 |

Continued, molecule first:

| SMILES | EC50 [µM] |
| --- | --- |
| Nc1nc2c(ncn2COC(CO)CO)c(=O)[nH]1 [GANCICLOVIR] | 12.6 |
| Nc1nc(O)c2ncn(CC3(CO)CC3CO)c2n1 (centres undefined) | 100 |
| Nc1ccn(C[C@@H](CO)OCP(=O)(O)O)c(=O)n1 [CIDOFOVIR] | 1.6 |
| O=c1c2ncn(CC3(CO)CC3CO)c2nc2[nH]c(-c3ccc(Br)s3)cn12 (centres undefined) | > 100 |

Tested on: Human alphaherpesvirus 3
Assay: Antiviral activity against thymidine kinase deficient Varicella zoster virus 07/1 infected in human HEL cells assessed as inhibition of virus-induced cytopathicity after 5 days
Assay type: functional, organism-based
Settings: Human alphaherpesvirus 3, 07/1, HEL, 120 h
In short: (§1)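 Confluent HEL cell cultures infected with 20 PFU/well VZV; after 2 h adsorption, residual virus removed and serial compound dilutions added. Incubated 5 days at 37 °C, 5% CO2, then fixed and stained. Plaques counted against untreated control.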

| EC50 [µM] | SMILES |
| --- | --- |
| 71.5 | O=c1c2ncn(CC3(CO)CC3CO)c2nc2[nH]c(-c3cccs3)cn12 (centres undefined) |
| > 100 | O=c1c2ncn(COCCO)c2nc2[nH]c(-c3ccco3)cn12 |
| > 100 | O=c1c2ncn(CC3(CO)CC3CO)c2nc2[nH]c(-c3ccco3)cn12 (cis isomer) |
| > 100 | O=c1c2ncn(COCCO)c2nc2[nH]c(-c3ccc(Br)s3)cn12 |
| > 100 | O=c1c2ncn(COCCO)c2nc2[nH]c(-c3cccs3)cn12 |

Continued, molecule first:

| SMILES | EC50 [µM] |
| --- | --- |
| Nc1nc2c(ncn2COC(CO)CO)c(=O)[nH]1 [GANCICLOVIR] | 2.5 |
| O=c1[nH]c(=O)n([C@H]2C[C@H](O)[C@@H](CO)O2)cc1/C=C/Br [BRIVUDINE] | 157 |
| Nc1nc(O)c2ncn(CC3(CO)CC3CO)c2n1 (centres undefined) | 25.8 |
| O=c1c2ncn(CC3(CO)CC3CO)c2nc2[nH]c(-c3ccc(Br)s3)cn12 (centres undefined) | > 100 |

Tested on: Human alphaherpesvirus 3
Assay: Antiviral activity against Varicella zoster virus OKA infected in human HEL cells assessed as inhibition of virus-induced cytopathicity after 5 days
Assay type: functional, organism-based
Settings: Human alphaherpesvirus 3, OKA, 120 h
In short: as §1

| EC50 [µM] | SMILES |
| --- | --- |
| 0.32 | O=c1c2ncn(CC3(CO)CC3CO)c2nc2[nH]c(-c3cccs3)cn12 (centres undefined) |
| 16.4 | O=c1c2ncn(COCCO)c2nc2[nH]c(-c3ccco3)cn12 |
| 0.42 | O=c1c2ncn(CC3(CO)CC3CO)c2nc2[nH]c(-c3ccco3)cn12 (cis isomer) |
| 8.7 | O=c1c2ncn(COCCO)c2nc2[nH]c(-c3ccc(Br)s3)cn12 |
| 5.8 | O=c1c2ncn(COCCO)c2nc2[nH]c(-c3cccs3)cn12 |

The next lines start with the molecule.

| SMILES | EC50 [µM] |
| --- | --- |
| Nc1nc2c(ncn2COC(CO)CO)c(=O)[nH]1 [GANCICLOVIR] | 0.59 |
| Nc1nc(O)c2ncn(CC3(CO)CC3CO)c2n1 (centres undefined) | 0.13 |
| O=c1c2ncn(CC3(CO)CC3CO)c2nc2[nH]c(-c3ccc(Br)s3)cn12 (centres undefined) | 0.93 |

Tested on: Human alphaherpesvirus 3
Assay: Antiviral activity against Varicella zoster virus YS infected in human HEL cells assessed as inhibition of virus induced cytopathicity after 5 days
Assay type: functional, organism-based
Settings: Human alphaherpesvirus 3, YS, 120 h
In short: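 Confluent HEL cell cultures infected with 20 PFU/well VZV; after 2 h adsorption, residual virus removed and serial compound dilutions added. Incubated 5 days at 37 °C, 5% CO2, then fixed and stained. Plaques counted against untreated control. EC50 = concentration cutting plaque formation by 50%.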

| EC50 [µM] | SMILES |
| --- | --- |
| 0.38 | O=c1c2ncn(CC3(CO)CC3CO)c2nc2[nH]c(-c3cccs3)cn12 (centres undefined) |
| 0.64 | O=c1c2ncn(CC3(CO)CC3CO)c2nc2[nH]c(-c3ccco3)cn12 (cis isomer) |
| 10 | O=c1c2ncn(COCCO)c2nc2[nH]c(-c3ccc(Br)s3)cn12 |
| 7.9 | O=c1c2ncn(COCCO)c2nc2[nH]c(-c3cccs3)cn12 |

Further lines, the molecule ahead of its results:

| SMILES | EC50 [µM] |
| --- | --- |
| Nc1nc2c(ncn2COC(CO)CO)c(=O)[nH]1 [GANCICLOVIR] | 1.1 |
| O=c1[nH]c(=O)n([C@H]2C[C@H](O)[C@@H](CO)O2)cc1/C=C/Br [BRIVUDINE] | 0.026 |
| Nc1nc(O)c2ncn(CC3(CO)CC3CO)c2n1 (centres undefined) | 0.3 |
| O=c1c2ncn(CC3(CO)CC3CO)c2nc2[nH]c(-c3ccc(Br)s3)cn12 (centres undefined) | 0.87 |
| Nc1nc2c(ncn2COCCO)c(=O)[nH]1 [ACYCLOVIR] | 2 |
